Consider one compound from ChEMBL document CHEMBL5608193, “Discovery of bivalent small molecule degraders of cyclin-dependent kinase 7 (CDK7)” (Eur J Med Chem, 2024).

Each structure is given as a SMILES string. Active and inactive are the calls of the source. The calls are words filed in the database; no cut-off is given here.

Series [1] concerns the target T1, von Hippel-Lindau disease tumor suppressor/Cyclin-dependent kinase 7 (Homo sapiens) (UniProt P50613+P40337). Kind of series: PROTAC activity at CDK7/VHL in human Jurkat cells assessed as degradation of CDK7 at 1 uM measured after 16 hrs incubation by immunoblot analysis relative to control. The class given is cell-based. The procedure, abridged: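 Jurkat cells given VHL-recruiting compounds at 0.1 or 1 μM for 16 h. RIPA lysis, BCA normalization, 4–20% SDS-PAGE, nitrocellulose transfer. CDK7 (1:1000) and β-actin probed overnight at 4 °C, IRDye secondaries, Odyssey detection. Quantified against control, mean ± SEM from three independent biological replicates.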
For orientation: A western blot detects proteins with antibodies after separation by electrophoresis.

Series [2] concerns the target T1, von Hippel-Lindau disease tumor suppressor/Cyclin-dependent kinase 7 (Homo sapiens). Kind of series: PROTAC activity at CDK7/VHL in human Jurkat cells assessed as degradation of CDK7 at 0.1 uM by immunoblot analysis. The class given is cell-based. The following applies: time 0.5-24 hrs, TDE = time-dependent effect. The essentials: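 Jurkat time course at 0.1 μM, lysates taken at set time points from 0.5 up to 24 h. CDK7 immunoblotted after RIPA lysis, SDS-PAGE and near-infrared detection with β-actin loading control.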

The target is the same in series [3]. Kind of series: PROTAC activity at CDK7/VHL in human Jurkat cells assessed as degradation of CDK7 measured after 6 hrs incubation by immunoblot analysis. The following applies: dose 10-5000 nM. Type of series: cell-based.
For series [4] the target is unchanged. Kind of series: PROTAC activity at CDK7/VHL in human SU-DHL-5 cells assessed as degradation of CDK7 at 0.1 to 5 uM measured after 6 hrs incubation by immunoblot analysis. The class given is cell-based. The following applies: dose 0.1-5 µM.
The target is the same in series [5]. Kind of series: PROTAC activity at CDK7/VHL in human A549 cells assessed as degradation of CDK7 measured at 0.1 to 5 uM measured after 6 hrs incubation by immunoblot analysis. Type of series: cell-based. The following applies: dose 0.1-5 µM.
For series [6] the target is unchanged. Kind of series: PROTAC activity at CDK7/VHL in human Jurkat cells assessed as degradation of CDK7 in presence of 0.5 uM MG132 at 0.1 uM measured after 6 hrs incubation by immunoblot analysis. The class given is cell-based. The essentials:
(§1)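 Jurkat cells pretreated 2 h with MG132, MLN-4924, YKL-5–167 or a VHL ligand, then given degrader for 6 h. CDK7 immunoblotted: RIPA lysis, SDS-PAGE, anti-CDK7 1:1000, IRDye secondaries.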

For series [7] the target is unchanged. Put plainly: PROTAC activity at CDK7/VHL in human Jurkat cells assessed as degradation of CDK7 in presence of 1 uM MLN-4924 at 0.1 uM measured after 6 hrs incubation by immunoblot analysis. Type of series: cell-based. The procedure, abridged: as §1
For series [8] the target is unchanged. Put plainly: PROTAC activity at CDK7/VHL in human Jurkat cells assessed as degradation of CDK7 in presence of 10 uM YKL-5-167 at 0.1 uM measured after 6 hrs incubation by immunoblot analysis. Type of series: cell-based. The essentials: as §1
The target in series [9] is Cyclin-dependent kinase 7 (Homo sapiens) (UniProt P50613). Put plainly: Induction of degradation of CDK7 in human […]-knockout Jurkat cells at 0.01 to 1 uM measured after 6 hrs incubation by immunoblot analysis. The class given is cell-based. The following applies: dose 0.01-1 µM. The procedure, abridged: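 Parental and VHL-knockout Jurkat cells treated with degrader for 6 h, then CDK7 western blot (RIPA lysis, 4–20% SDS-PAGE, β-actin control, infrared detection).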
Sequence of Cyclin-dependent kinase 7 (Homo sapiens) (P50613 whole entry): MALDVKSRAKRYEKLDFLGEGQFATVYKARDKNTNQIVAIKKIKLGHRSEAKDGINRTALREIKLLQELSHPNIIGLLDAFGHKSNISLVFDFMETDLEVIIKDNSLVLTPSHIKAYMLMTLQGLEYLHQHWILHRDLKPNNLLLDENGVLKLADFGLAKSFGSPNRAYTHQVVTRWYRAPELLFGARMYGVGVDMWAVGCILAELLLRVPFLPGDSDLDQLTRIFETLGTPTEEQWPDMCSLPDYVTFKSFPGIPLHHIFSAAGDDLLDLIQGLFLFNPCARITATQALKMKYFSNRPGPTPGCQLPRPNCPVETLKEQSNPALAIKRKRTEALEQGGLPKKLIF

For series [10], the target named is von Hippel-Lindau disease tumor suppressor/Cyclin-dependent kinase 8 (Homo sapiens) (UniProt P49336+P40337). Put plainly: PROTAC activity at CDK8/VHL in human Jurkat cells assessed as degradation of CDK7 measured at 10 to 500 nM after 6 hrs incubation by Western blotting analysis. The class given is cell-based. As to conditions: dose 10-500 nM.
Sequence of von Hippel-Lindau disease tumor suppressor/Cyclin-dependent kinase 8 (Homo sapiens) (P40337 whole entry, looked up): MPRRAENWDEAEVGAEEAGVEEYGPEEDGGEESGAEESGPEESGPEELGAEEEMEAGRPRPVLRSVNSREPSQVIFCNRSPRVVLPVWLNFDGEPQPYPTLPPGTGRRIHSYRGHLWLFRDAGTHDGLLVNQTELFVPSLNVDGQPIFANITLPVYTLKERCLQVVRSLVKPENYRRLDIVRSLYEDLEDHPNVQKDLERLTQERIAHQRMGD
Sequence of von Hippel-Lindau disease tumor suppressor/Cyclin-dependent kinase 8 (Homo sapiens) (P49336 whole entry, looked up): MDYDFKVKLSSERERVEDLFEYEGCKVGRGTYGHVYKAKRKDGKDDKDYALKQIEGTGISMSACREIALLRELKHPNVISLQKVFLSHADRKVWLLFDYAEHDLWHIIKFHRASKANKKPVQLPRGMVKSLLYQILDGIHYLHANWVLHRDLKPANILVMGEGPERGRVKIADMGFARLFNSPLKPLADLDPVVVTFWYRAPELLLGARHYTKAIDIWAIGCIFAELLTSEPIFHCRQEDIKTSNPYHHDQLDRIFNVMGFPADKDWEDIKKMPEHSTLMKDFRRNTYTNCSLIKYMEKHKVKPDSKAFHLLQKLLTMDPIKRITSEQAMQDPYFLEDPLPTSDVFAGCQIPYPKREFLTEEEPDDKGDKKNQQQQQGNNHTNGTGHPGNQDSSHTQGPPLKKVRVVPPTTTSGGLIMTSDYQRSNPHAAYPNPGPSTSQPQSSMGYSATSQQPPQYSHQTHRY
For series [11], the target named is T1, von Hippel-Lindau disease tumor suppressor/Cyclin-dependent kinase 7 (Homo sapiens). Kind of series: PROTAC activity at CDK7/VHL in human Jurkat cells assessed as degradation of CDK7 measured at 0.1 to 5 uM after 6 hrs incubation by Western blotting analysis. The class given is cell-based. As to conditions: dose 0.1-5 µM. The essentials:
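Jurkat cells dosed across a concentration series up to 5 μM for 6 h. CDK7 immunoblot via RIPA lysis, 4–20% SDS-PAGE, IRDye secondaries. Quantified as mean ± SEM from three independent biological replicates.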

Series [12] has the same target. Kind of series: PROTAC activity at CDK7/VHL in human Jurkat cells assessed as degradation of Cyclin H measured at 0.1 to 5 uM after 6 hrs incubation by Western blotting analysis. Type of series: cell-based. As to conditions: dose 0.1-5 µM. The procedure, abridged:
(§2)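 Jurkat and OVCAR3 cells treated 6 h across a concentration series. Blots probed for CDK7, MAT1 (1:1000) and Cyclin H (1:1000) overnight at 4 °C, with β-actin control and IRDye secondaries.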

For series [13] the target is unchanged. Kind of series: PROTAC activity at CDK7/VHL in human Jurkat cells assessed as degradation of MAT1 measured at 0.1 to 5 uM after 6 hrs incubation by Western blotting analysis. The class given is cell-based. As to conditions: dose 0.1-5 µM. The essentials: as §2
In series [14] the target is von Hippel-Lindau disease tumor suppressor/LON peptidase N-terminal domain and RING finger protein 2 (Homo sapiens) (UniProt P40337+Q1L5Z9). Put plainly: PROTAC activity at LONRF2/VHL in human Jurkat cells assessed as degradation of LONRF2 measured at 0.1 to 5 uM after 6 hrs incubation by Western blotting analysis. As to conditions: dose 0.1-5 µM. Type of series: cell-based.
Sequence of von Hippel-Lindau disease tumor suppressor/LON peptidase N-terminal domain and RING finger protein 2 (Homo sapiens) (P40337 whole entry, looked up, the tested form may be a part): as the sequence (P40337 whole entry, looked up) above
Sequence of von Hippel-Lindau disease tumor suppressor/LON peptidase N-terminal domain and RING finger protein 2 (Homo sapiens) (Q1L5Z9 whole entry, looked up, the tested form may be a part): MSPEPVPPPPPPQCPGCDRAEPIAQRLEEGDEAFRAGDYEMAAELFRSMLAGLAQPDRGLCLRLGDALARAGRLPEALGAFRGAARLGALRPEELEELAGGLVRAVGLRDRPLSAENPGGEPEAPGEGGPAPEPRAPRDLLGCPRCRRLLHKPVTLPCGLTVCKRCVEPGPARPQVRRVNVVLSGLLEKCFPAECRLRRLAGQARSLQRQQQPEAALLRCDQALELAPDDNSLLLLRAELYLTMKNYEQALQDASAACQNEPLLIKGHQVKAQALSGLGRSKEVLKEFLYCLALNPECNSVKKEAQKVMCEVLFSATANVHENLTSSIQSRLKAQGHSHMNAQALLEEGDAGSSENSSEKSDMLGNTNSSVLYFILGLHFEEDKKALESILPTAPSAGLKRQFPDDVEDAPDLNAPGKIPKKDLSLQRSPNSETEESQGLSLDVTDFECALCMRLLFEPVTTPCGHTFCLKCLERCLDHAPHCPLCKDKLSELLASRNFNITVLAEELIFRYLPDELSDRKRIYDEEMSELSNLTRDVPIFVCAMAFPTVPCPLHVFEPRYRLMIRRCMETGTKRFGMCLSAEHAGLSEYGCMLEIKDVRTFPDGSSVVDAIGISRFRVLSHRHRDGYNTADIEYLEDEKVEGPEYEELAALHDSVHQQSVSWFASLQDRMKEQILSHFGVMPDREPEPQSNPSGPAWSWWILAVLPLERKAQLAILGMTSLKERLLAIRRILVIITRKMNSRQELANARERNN

Series [15] concerns Jurkat. Put plainly: Antiproliferative activity against human Jurkat cells assessed as cell viability measured after 72 hrs by CellTiter-Glo assay. The class given is functional, cell-based. The essentials:
(§3)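 Cells grown in RPMI 1640 with 10% heat-inactivated FBS and penicillin/streptomycin at 37 °C, 5% CO2, mycoplasma-negative. Seeded at 10^4/ml. Compounds dispensed digitally from 10 mM or 1 mM DMSO stocks, DMSO equalized, triplicate wells. After 72 h, CellTiter-Glo added for 10–15 min at room temperature and luminescence read.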
In general terms: Cellular ATP, detected with luciferase, serves as a proxy for viable cell number.

In series [16] the test system is OVCAR-3. Put plainly: Antiproliferative activity against human OVCAR-3 cells assessed as cell viability measured after 72 hrs by CellTiter-Glo assay. The class given is functional, cell-based. As to conditions: OVCAR-3, 72 h. The procedure, abridged:
as §3

The subject of series [17] is Jurkat. Kind of series: Potency index, ratio of YKL-5-167 IC50 to test compound IC50 for antiproliferative activity against human Jurkat cells assessed as cell viability measured after 72 hrs by CellTiter-Glo assay. The class given is functional.
Series [18] can be described thus: Tmax in male CD1 mouse at 3 mg/kg, IV measured upto 24 hrs by LC-MS/MS-39 analysis. Type of series: ADME, organism-based. The following applies: in vivo. The procedure, abridged:
(§4)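 Three male CD1 mice given a single 3 mg/kg intravenous dose. Plasma prepared on ice by centrifugation (2000 g, 5 min, 4 °C) within 15 min, held at about −70 °C. Acetonitrile precipitation, then LC-MS/MS quantitation. Mean ± SD, n=3.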

A short description of series [19]: AUClast in male CD1 mouse at 3 mg/kg, IV measured upto 24 hrs by LC-MS/MS-39 analysis. The class given is ADME, organism-based. The following applies: in vivo. The essentials:
as §4

A short description of series [20]: Observed clearance in male CD1 mouse at 3 mg/kg, IV measured upto 24 hrs by LC-MS/MS-39 analysis. Type of series: ADME, organism-based. As to conditions: in vivo. The essentials: as §4
Series [21] is described as follows: Half life in male CD1 mouse at 10 mg/kg, IP measured upto 24 hrs by LC-MS/MS-39 analysis. Type of series: ADME, organism-based. As to conditions: in vivo. The procedure, abridged:
(§5)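 Male CD1 mice, n=3, one 10 mg/kg intraperitoneal dose. Blood sampled at 0, 0.25, 0.5, 1, 2, 4, 6, 8 and 24 h. Kept on wet ice and spun to plasma (2000 g, 5 min, 4 °C) within 15 min, stored at about −70 °C. Protein precipitation with acetonitrile, then LC-MS/MS. Values are mean ± SD of three mice.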

A short description of series [22]: Tmax in male CD1 mouse at 10 mg/kg, IP measured upto 24 hrs by LC-MS/MS-39 analysis. The following applies: in vivo. The class given is ADME, organism-based. The essentials: as §5
Series [23] is described as follows: Observed clearance in male CD1 mouse at 10 mg/kg, IP measured upto 24 hrs by LC-MS/MS-39 analysis. Type of series: ADME, organism-based. The following applies: in vivo. The procedure, abridged:
as §5

T1 sequence (P40337 whole entry, looked up): as the sequence (P40337 whole entry, looked up) above
T1 sequence (P50613 whole entry, looked up): as the sequence (P50613 whole entry) above

The IC50 is the midpoint of a concentration-inhibition curve. By Tmax is commonly meant the time from dosing to the highest level. As a reminder, the clearance is the rate of elimination divided by the concentration. A word on the CL/F: it is clearance divided by bioavailability, as obtained after extravascular dosing. For `Cc1ncsc1-c1ccc([C@H](C)NC(=O)[C@@H]2C[C@@H](O)CN2C(=O)[C@@H](NC(=O)CCCC#Cc2ccc(C(=O)Nc3n[nH]c4c3CN(C(=O)N[C@H](CN(C)C)c3ccccc3)C4(C)C)cc2)C(C)(C)C)cc1`, the Activity is 95% in [1], “Tde” in [2], “Dose-Dependent Effect” in series [4] and “Dose-Dependent Effect” in series [5]. Further, in series [3], the Efficacy result is “Dose-Dependent Effect”. Also, the outcome in series [6], in series [7], in series [8], in [9], in [10] and in series [14] was inactive. In addition, the outcome in series [11], in series [12] and in [13] was Active. The figures for the IC50 in [15] and in series [16] were 160 nM and 780 nM, respectively. Besides, the Ratio in series [17] is on record as 7. For the same compound, the Tmax in series [18] is 4.98 min; in series [22], 60 min. In addition, the AUClast in series [19] is 6.12 µM·h. For the same compound, the clearance in [20] is 8.3 mL/min/kg. Also, the t1/2 in [21] is 169 min. The CL/F in series [23] was 8.7 mL/min/kg.
